In paper PMC3355950 (The Journal of Neuroscience, 2012):

Key:
Test in all cases: Two-electrode voltage-clamp recordings, Xenopus oocytes
Assay type in all cases: cell-based
GluN1/GluN2D = GluN1/GluN2D (Rattus norvegicus, UniProt P35439+Q62645); conditions: 100 μM glutamate + 3 μM glycine; N.E. = no effect at 10 μM TCN-201
Summary of the method: (§1)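 cRNA from linearized constructs injected into female Xenopus laevis oocytes. Two-electrode voltage clamp done 3–4 d later at 23°C, holding at −40 mV, in 90 NaCl, 1 KCl, 10 HEPES, 0.5 BaCl₂, 0.01 EDTA (mM), pH 7.4. […] Max inhibition is (control − residual at saturating compound)/control.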

GluN1/GluN2A V783S = GluN1/GluN2A V783S (Rattus norvegicus, UniProt P35439+Q00959, V783S); conditions: 100 μM glutamate + 3 μM glycine
GluN1/2A-(2D ATD) = GluN1/2A-(2D ATD) (Rattus norvegicus, UniProt P35439+Q00959+Q62645, A388P/C399P/D398Q/D403T/E353D/E371T/E400V/G345N/H358N/H387Y/K346R/K368R/K374V/K377S/K394G/L348Y/N367T/N380Q/N404Q/P391S/P401D/Q356L/R360S/R386K/S384R/S395R/S397L/T351N/V365S/V389L/Y355F); conditions: 100 μM glutamate plus 30 μM glycine; vs GluN1/GluN2A
GluN1/GluN2A T793R = GluN1/GluN2A T793R (Rattus norvegicus, UniProt P35439+Q00959, T793R); conditions: 100 μM glutamate + 3 μM glycine
GluN1/GluN2B = GluN1/GluN2B (Rattus norvegicus, UniProt P35439+Q00960); conditions: 100 μM glutamate + 3 μM glycine; N.E. = no effect at 10 μM TCN-201
Chain of GluN1/GluN2B (Q00960 27-1482, other chains not shown): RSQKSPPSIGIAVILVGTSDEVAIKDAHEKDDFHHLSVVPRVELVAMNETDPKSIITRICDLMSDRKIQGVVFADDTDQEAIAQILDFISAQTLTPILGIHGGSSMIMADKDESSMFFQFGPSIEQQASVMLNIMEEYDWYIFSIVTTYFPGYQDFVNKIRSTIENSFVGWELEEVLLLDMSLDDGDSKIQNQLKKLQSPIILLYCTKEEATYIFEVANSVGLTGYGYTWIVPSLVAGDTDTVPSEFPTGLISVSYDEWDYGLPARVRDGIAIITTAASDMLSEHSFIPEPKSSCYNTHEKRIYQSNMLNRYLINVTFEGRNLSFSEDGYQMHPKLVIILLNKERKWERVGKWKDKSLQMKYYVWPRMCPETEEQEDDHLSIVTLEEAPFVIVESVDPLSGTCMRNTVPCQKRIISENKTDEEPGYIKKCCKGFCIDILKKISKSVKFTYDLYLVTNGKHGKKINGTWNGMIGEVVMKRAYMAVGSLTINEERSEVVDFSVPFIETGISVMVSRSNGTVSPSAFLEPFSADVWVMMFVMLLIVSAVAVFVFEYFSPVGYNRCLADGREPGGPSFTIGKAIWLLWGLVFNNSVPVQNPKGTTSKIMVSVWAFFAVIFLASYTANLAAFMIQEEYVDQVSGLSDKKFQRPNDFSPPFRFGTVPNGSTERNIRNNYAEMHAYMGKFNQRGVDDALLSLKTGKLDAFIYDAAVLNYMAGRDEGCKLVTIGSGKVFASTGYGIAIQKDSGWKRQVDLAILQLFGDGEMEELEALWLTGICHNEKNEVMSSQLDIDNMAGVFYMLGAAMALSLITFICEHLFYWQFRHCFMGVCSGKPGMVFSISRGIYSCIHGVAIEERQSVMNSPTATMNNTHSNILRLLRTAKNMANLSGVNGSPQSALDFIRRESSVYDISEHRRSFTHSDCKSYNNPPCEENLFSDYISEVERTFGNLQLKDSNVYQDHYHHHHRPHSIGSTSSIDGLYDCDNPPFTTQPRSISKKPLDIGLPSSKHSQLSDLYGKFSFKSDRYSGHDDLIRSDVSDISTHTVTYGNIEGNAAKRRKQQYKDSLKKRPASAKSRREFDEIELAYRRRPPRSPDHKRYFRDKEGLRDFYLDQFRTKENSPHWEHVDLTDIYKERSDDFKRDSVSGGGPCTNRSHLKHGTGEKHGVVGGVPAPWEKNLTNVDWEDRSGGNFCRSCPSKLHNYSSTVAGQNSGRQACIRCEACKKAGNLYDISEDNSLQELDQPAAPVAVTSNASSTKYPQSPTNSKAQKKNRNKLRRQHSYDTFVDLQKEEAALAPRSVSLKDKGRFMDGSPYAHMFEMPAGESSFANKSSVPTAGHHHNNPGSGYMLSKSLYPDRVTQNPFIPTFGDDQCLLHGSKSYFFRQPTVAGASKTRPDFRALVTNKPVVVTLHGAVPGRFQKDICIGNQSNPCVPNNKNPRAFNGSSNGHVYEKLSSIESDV

GluN1/2A-(2D D2) = GluN1/2A-(2D D2) (Rattus norvegicus, UniProt P35439+Q00959, D675E/D715E/F680L/F708Y/G712R/G740R/H674Q/I755V/K668R/K738M/N696S/Q661T/Q703S/R681K/R692K/R711P/R741K/S677Y/S719Q/T663S/T706V/T722A/V718T/Y676Q/Y700D/Y754K); conditions: 100 μM glutamate plus 30 μM glycine
GluN1/2D-(2A S1) = GluN1/2D-(2A S1) (Rattus norvegicus, UniProt P35439+Q62645, A432V/A445I/A493S/A563S/D455N/D515N/D531V/DELINS461-477KFVKINNSTNEGMNV/F526V/G450E/G497K/G516N/H494R/I448L/I453V/I496V/I514V/I534V/I546V/P444D/R437A/R479K/R491K/S449T/S456T/S499T/T430S/V431I); conditions: 100 μM glutamate + 3 μM glycine; N.E. = no effect at 10 μM TCN-201
Summary of the method: as §1

[1] = molecular target: GluN1-1b/GluN2A receptors (Rattus norvegicus, UniProt P35439+Q00959); conditions: 3 μM TCN-201, 30 μM glycine; contains exon 5
Summary of the method: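 Xenopus laevis oocytes (female) were injected with in vitro transcribed cRNA and recorded by two-electrode voltage clamp 3–4 d after injection at 23°C, holding at −40 mV. Voltage and current electrodes held 0.3 and 3.0 M KCl.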

GluN1/GluN2B L783F+F784V = GluN1/GluN2B L783F+F784V (Rattus norvegicus, UniProt P35439+Q00960, F784V/L783F)
Chain of GluN1/GluN2B L783F+F784V (Q00960 27-1482 L783F/F784V, other chains not shown): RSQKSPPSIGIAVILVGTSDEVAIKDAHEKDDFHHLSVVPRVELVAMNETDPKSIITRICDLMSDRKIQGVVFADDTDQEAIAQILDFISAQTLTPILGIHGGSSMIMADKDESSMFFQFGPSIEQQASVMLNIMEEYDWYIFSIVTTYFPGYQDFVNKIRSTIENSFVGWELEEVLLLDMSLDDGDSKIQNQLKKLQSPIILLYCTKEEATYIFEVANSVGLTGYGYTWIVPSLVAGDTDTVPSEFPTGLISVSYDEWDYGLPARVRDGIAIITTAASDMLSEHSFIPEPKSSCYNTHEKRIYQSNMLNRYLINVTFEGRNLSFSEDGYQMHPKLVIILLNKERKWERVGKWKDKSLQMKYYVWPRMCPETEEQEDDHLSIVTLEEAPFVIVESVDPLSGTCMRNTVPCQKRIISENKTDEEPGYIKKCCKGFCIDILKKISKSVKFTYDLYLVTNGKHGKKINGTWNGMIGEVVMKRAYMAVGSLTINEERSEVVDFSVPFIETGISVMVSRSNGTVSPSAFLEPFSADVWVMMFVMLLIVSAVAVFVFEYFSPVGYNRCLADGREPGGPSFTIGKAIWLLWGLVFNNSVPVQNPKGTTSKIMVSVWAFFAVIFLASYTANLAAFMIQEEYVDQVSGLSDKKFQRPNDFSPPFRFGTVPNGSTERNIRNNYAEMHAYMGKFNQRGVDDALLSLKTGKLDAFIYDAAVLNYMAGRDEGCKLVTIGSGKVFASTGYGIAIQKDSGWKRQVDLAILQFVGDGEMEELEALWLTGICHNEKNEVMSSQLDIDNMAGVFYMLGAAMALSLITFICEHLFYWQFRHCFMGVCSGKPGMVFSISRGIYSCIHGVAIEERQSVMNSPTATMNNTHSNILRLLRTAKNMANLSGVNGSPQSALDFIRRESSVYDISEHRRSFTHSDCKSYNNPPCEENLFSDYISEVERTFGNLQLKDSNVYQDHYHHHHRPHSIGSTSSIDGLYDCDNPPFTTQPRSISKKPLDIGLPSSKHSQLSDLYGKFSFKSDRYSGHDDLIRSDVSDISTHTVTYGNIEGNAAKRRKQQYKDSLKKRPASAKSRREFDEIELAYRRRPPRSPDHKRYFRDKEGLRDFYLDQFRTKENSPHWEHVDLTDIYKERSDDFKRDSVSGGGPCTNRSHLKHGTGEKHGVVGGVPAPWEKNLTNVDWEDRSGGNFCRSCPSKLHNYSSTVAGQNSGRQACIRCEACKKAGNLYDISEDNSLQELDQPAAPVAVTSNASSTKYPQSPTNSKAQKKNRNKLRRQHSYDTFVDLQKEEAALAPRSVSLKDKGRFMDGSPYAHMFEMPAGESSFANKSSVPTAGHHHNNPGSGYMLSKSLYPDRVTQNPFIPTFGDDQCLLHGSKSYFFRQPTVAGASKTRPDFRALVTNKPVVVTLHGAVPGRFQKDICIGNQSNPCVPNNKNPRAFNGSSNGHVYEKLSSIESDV

[2] = molecular target: GluN1 I519A co-expressed with GluN2A (Rattus norvegicus, UniProt P35439+Q00959, I519A); conditions: 100 μM glutamate + 3 μM glycine

## O=C(NNC(=O)c1ccc(CNS(=O)(=O)c2ccc(F)c(Cl)c2)cc1)c1ccccc1 [TCN-201, 3-chloro-4-fluoro-N-[(4-[(2-(phenylcarbonyl)hydrazino)carbonyl]phenyl)methyl]-benzenesulfonamide]
GluN1/GluN2D
  TCN-201 activity IC50: did not inhibit and N.E.
GluN1/GluN2A V783S
  TCN-201 activity Max. % inhibition: 89 ± 3%
  TCN-201 activity nH: 1.4
GluN1/2A-(2D ATD)
  Inhibition by 3 μM TCN-201: did not reduce inhibition
GluN1/GluN2A T793R
  TCN-201 activity Max. % inhibition: 94 ± 2%
  TCN-201 activity nH: 2.2
GluN1/GluN2B
  TCN-201 activity IC50: did not inhibit and N.E.
GluN1/2A-(2D D2)
  Inhibition by 3 μM TCN-201: some TCN-201 activity was retained
GluN1/2D-(2A S1)
  TCN-201 activity IC50: did not introduce TCN-201 sensitivity and N.E.
[1]
  Response, % of control: 49 ± 2 % of control
GluN1/GluN2B L783F+F784V
  Kb: 437 nM
GluN1/GluN2B L783F+F784V; 100 μM glutamate + 3 μM glycine
  TCN-201 activity nH: 1.3
[2]
  TCN-201 activity Max. % inhibition: 80 ± 2%
  TCN-201 activity nH: 1.9
